This is a sample that favours compounds with a hit; in the whole collection about 2.9% have one here.
ERAP1 HTS inh: blocks human ERAP1 aminopeptidase activity; recombinant ERAP1, Leu-AMC fluorescence, 60 min; Q9NZ08; AID 652197; inhibition, % at 10.7 µM; hit rate 0.15% among 340,000;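 active = mean replicate inhibition of at least 30%, or all replicates individually reaching that 30% level; inactive = mean below 30% and not every replicate reaching it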;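 also: 0% = neutral control wells and 100% = L-leucinethiol positive control wells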
Target sequence (Q9NZ08 whole entry, looked up): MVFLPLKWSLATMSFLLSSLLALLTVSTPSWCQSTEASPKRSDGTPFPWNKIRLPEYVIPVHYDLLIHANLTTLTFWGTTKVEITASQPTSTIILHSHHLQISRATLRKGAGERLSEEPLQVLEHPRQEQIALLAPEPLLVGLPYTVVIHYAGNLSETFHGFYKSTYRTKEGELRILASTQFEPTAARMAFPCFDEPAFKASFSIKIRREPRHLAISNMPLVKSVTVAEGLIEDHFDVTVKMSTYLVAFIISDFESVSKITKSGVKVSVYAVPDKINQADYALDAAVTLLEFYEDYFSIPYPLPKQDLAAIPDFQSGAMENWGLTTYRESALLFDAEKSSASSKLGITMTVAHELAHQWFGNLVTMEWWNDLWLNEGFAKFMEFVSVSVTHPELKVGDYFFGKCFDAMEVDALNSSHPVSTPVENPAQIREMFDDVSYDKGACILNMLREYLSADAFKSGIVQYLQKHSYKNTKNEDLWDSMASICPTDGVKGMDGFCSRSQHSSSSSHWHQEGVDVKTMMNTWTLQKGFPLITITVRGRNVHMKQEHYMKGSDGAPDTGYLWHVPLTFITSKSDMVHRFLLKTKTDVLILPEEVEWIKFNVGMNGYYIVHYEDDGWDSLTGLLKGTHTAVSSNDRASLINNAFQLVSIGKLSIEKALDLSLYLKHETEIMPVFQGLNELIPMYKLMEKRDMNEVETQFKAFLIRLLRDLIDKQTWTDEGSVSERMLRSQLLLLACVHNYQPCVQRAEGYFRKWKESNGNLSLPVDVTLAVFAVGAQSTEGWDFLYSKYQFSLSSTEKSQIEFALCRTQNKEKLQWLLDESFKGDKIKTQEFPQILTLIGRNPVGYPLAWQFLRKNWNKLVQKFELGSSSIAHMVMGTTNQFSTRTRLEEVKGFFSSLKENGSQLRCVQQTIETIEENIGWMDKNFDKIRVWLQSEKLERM
CAL PDZ FP-1: inhibitors of human CAL PDZ peptide binding. Q9HD26. purified CAL PDZ, TMR-peptide fluorescence polarization, 1 h. inhibition, % at 24.9 µM. hit rate 0.92% among 300,000. AID 602252;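 active = mean inhibition of at least 30% with at least half of replicates also reaching 30%; inconclusive = no clear call, values can overlap the other calls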;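 also: 0% = DMSO neutral control and 100% = excess unlabeled competitor peptide PRC23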
CAL PDZ FP-2: blocks peptide binding to human CAL PDZ domain; Q9HD26; purified CAL PDZ, TMR-peptide fluorescence polarization, 1 h; inhibition, % at 20 µM; hit rate 0.02% among 330,000;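 active = highest replicate inhibition of at least 40%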;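 also: plate controls were DMSO neutral control wells for no effect and unlabeled competitor peptide control wells for full effect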
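Test system: purified CerCALP PDZ construct; Compound dosing: one concentration, 20 µM compound; Also added: TMR-labelled reporter peptide T*-PRC34 bound in PDZ groove; Read-out: inhibition from polarization loss; Controls: unlabelled peptide and DMSO controls; Signal: FP readout, S and P plane fluorescence; Incubation: 1 h at RT.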
SIRT5 block: blocks human SIRT5 desuccinylation of peptide. AID 652115. inhibition, % at 15 µM. hit rate 1.1% among 330,000. Purified SirT5, succinyl-peptide AMC, trypsin-coupled fluorescence; in the data active = inhibition above about 15%; inconclusive = no clear call, values can overlap the other calls
DENV2 CPE: protects cells from dengue virus 2 cytopathic effect; DENV2-infected cells, cytopathic effect rescue, plate reader; CPE inhibition, % at 9.99 µM; hit rate 1.7% among 350,000; AID 651640; in the data active = CPE inhibition above about 20%, passing the limit was not always enough; inconclusive = no clear call, values can overlap the other calls; tested in BHK-21 cells;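 also: 0% = median of neutral control wells and 100% = median of positive control wells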
S100A4 MyoIIA: blocks human S100A4 binding to myosin IIA peptide; P26447; S100A4/TAMRA-MyoIIA peptide fluorescence polarization; inhibition, % at 10.7 µM; hit rate 0.14% among 360,000; AID 652163;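 active = mean inhibition of at least 70% across replicates, with every replicate also reaching that level; inconclusive = mean inhibition reaches 70% but some replicates fall short; inactive = mean inhibition below 70%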
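Material: S100A4 monomer (human). Medium: Calcium-containing HEPES buffer, pH 7.2. Probe or stimulus: labelled myosin peptide probe, 5 nM. Compound dosing: one concentration per compound. Timing: polarization read 5 min after assay mix addition, stable 5–60 min. Benchmarks: DMSO as neutral control, TFP as positive control.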
Starred values were filed as active, the others as inactive; u = inconclusive; x = no result given.

SMILES	ERAP1 HTS inh	CAL PDZ FP-1	CAL PDZ FP-2	SIRT5 block	DENV2 CPE	S100A4 MyoIIA
O=C(O)[C@@H]1[C@@H](CO)[C@@H]2Cn3c(cccc3=O)[C@H]1N2C(=O)c1ccccc1	1	x	x	7	3	0
O=[N+]([O-])c1ccc(-c2ccccc2)c([As](=O)(O)O)c1	-1	x	0	0	-2	1
COC(=O)C1=C(c2ccc(OC(F)(F)F)cc2)C[C@@H]2CC[C@H]1N2C(=O)N1CCCCC1	0	-1	1	x	48*	0
COc1ccc(C(CNC(=O)Cc2ccc(Cl)c(Cl)c2)N2CCCCC2)cc1 (configuration not stated)	-4	61*	0	-1	2	-13
OCC(Br)CBr (configuration not stated)	5	-3	0	x	-13	17
C=C(CC1CC(O)[C@]2(C)OC3CC4OC5C[C@]6(C)O[C@]7(C)CCC8OC9C[C@]%10(C)OC%11C(C)=CC(=O)OC%11CC%10OC9C[C@@H](C)C8OC7CC6O[C@]5(C)C/C=C\C4OC3CC2O1)C(=O)O (some centres not stated)	51*	-2	0	-7	-17	-8
C=CCn1c(O)c(C(C)=Nc2ccc(C(=O)O)cc2)c(=O)[nH]c1=O	x	82*	0	-4	-1	-12
COc1ccc(CC(=O)N2C[C@H]3C[C@@H](C2)c2cccc(=O)n2C3)cc1	x	-2	0	x	27*	40
CCN(CCCl)c1cc(CN(C)C)cc(NC(=O)c2ccc(C(=O)Nc3cc(CN(C)C)cc(N(CC)CCCl)c3)cc2)c1	49*	-1	4	-6	7	-3
Cc1ccccc1-c1ccc([C@H]2[C@H]3CN(C(=O)Cc4ccccn4)CCCCN3[C@H]2CO)cc1	0	x	x	2	-8	-13
O=C(O)C(Br)CBr (configuration not stated)	-3	1	-1	x	-9	100*
O=C(Cc1ccccn1)N1CCCCN2[C@H](CO)[C@H](c3ccc(-c4ccccc4)cc3)[C@@H]2C1	1	x	x	-2	18	9
Cc1[nH]c2ccc(O)cc2c1CCN	6	1	0	-3	55*	5
COc1ccccc1CN1[C@H](CO)[C@H](c2ccccc2)C12CN(C(=O)Cc1ccccc1)C2	-3	x	x	6	-11	2
CC/C(CC(c1ccccc1)c1c(O)c2ccccc2oc1=O)=N\NC(N)=S (configuration not stated)	x	65*	-1	x	x	x
O=C(Cc1ccccn1)N1CCCCN2[C@H](CO)[C@@H](c3ccc(-c4ccccc4)cc3)[C@H]2C1	-1	x	x	-4	6	11
CCCNC(=O)N1[C@@H]2Cn3c(ccc(-c4ccccc4OC)c3=O)[C@H]1[C@@H](C(=O)OC)[C@@H]2CO	-2	x	x	-16	x	11
COc1cc([C@H]2OC[C@H]3[C@@H]2CO[C@@H]3c2cc(OC)c(O[C@@H]3O[C@H](CO)[C@@H](O)[C@H](O)[C@H]3O)c(OC)c2)cc(OC)c1O[C@H]1O[C@@H](CO)[C@H](O)[C@@H](O)[C@@H]1O	x	-1	0	x	-6	4
CCCN1[C@@H]2c3ccc(-c4ccc(F)cc4)c(=O)n3C[C@H]1[C@H](CO)[C@H]2C(=O)OC	0	x	x	-1	-4	22
O=C1NC(=O)N(c2ccc3c(c2)OCO3)C(=O)/C1=C/c1ccc(N2CCCC2)o1	9	0	1	5	77*	-22
C/C=C/c1ccc([C@@H]2[C@@H](CO)N3CCCCN(C(=O)Cc4cccnc4)C[C@@H]23)cc1	-1	x	x	-1	-9	-3
O=C(O)[C@H]1[C@H](CO)[C@H]2Cn3c(ccc(-c4ccncc4)c3=O)[C@@H]1N2C(=O)C1CCCCC1	3	x	x	-54	-2	99*
COc1ccc(CN2C(=O)CC(=O)NC2=O)cc1	x	-4	0	x	x	x
COCC#Cc1ccc([C@@H]2[C@@H](CO)N3CCCCN(C(=O)Cc4ccccn4)C[C@@H]23)cc1	-3	x	x	-5	4	-31
Oc1ccccc1-[n+]1c(-c2ccccc2)cc(-c2ccccc2)cc1-c1ccccc1	0	-2	-1	x	x	-7
SMILES	ERAP1 HTS inh	CAL PDZ FP-1	CAL PDZ FP-2	SIRT5 block	DENV2 CPE	S100A4 MyoIIA
CC(=O)OC1CC2OC3C=C(C)CCC3(C)C1(C)C21CO1 (configuration not stated)	8	x	x	x	-11	-3
c1ccc(CN2CCN(Cc3ccc4ccccc4c3)CC2)cc1	1	-2	0	5	11	10
CCC(C)N1C(=O)/C(=C\c2cc3c4c(c2)CCCN4CCC3)C(=O)NC1=S (configuration not stated)	5	65*	0	-3	u	-20
COc1ccc(C#Cc2ccc([C@@H]3[C@H](CO)N4CCCCN(C(=O)Cc5cccnc5)C[C@@H]34)cc2)cc1	0	x	x	-1	27*	-14
C=C[C@@H]1C2=CCOC(=O)C2=CO[C@H]1O[C@@H]1O[C@H](CO)[C@@H](O)[C@H](O)[C@H]1O	x	1	-1	x	23*	-3
C[N+](C)(C)CC1CCCC1=O (configuration not stated)	80*	-5	-2	x	4	2
CN(C)c1ccc(C=C2C(=O)NC(=S)NC2=O)cc1	11	185*	0	3	-7	-13
Cc1ccc2c(C)c3ccc4ccccc4c3c[n+]2c1	-172	38*	-2	-60	-11	-5
O=C(Cc1cccnc1)N1CCCCN2[C@H](CO)[C@@H](c3ccc(C#CC4CC4)cc3)[C@H]2C1	2	x	x	0	7	0
COC(=O)[C@H]1[C@H](CO)[C@H]2Cn3c(ccc(C4=CCCCC4)c3=O)[C@@H]1N2CC1CC1	-2	x	x	4	0	3
CN(C)Cc1c[nH]c2ccc([N+](=O)[O-])cc12	0	-2	0	x	0	-2
COc1ccc(C#Cc2ccc([C@H]3[C@H]4CN(C(=O)Cc5ccccc5)CCCCN4[C@H]3CO)cc2)cc1	3	x	x	-3	15	-3
CC(C)c1oc(=O)cc2c1[C@@H](O)[C@H]1OC(=O)[C@@]3(C)C[C@@H](O)[C@@H](O)[C@@]2(C)C13 (some centres not stated)	3	0	0	-1	87*	-1
O=[N+]([O-])c1ccc2c(c1)C(c1ccccc1)=NCCN2	4	33*	0	-1	-4	-3
O=C(Cc1cccnc1)N1CCCCN2[C@H](CO)[C@@H](c3ccc(/C=C/c4ccccc4)cc3)[C@@H]2C1	-1	x	x	-6	-9	-1

Compound activity: PubChem, Broad Institute
